Source: PubChem BioAssay
Most compounds without a hit are left out; they make up all but 4.3% or so of the library.
RAM inhibit – yeast RAM network inhibition; S. cerevisiae dse1pr::URA3 reporter, 5-FOA growth OD615, 2 d; analog-sensitive cbk1-as2 kinase mutant strain; inhibition, % at 50 µM; 190,000 tested, 1.8% active; AID 868;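 active = inhibition above a set limit, 3 SD over mean compound inhibition, cut at about 8.4% in these data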;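 note: inhibition rescues growth on 5-FOA so higher OD means more RAM inhibition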
Yeast life ext – yeast lifespan extension; 130,000 tested, 0.68% active; AID 775; S. cerevisiae growth with nicotinamide, OD615; deaD strain in restrictive glucose medium; inhibition of the nicotinamide effect, % at 10 µM;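 active = inhibition above a set limit, placed 3 SD over the median of all compounds, cut at about 26% in these data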
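Buffer or medium: CSMM-D glucose medium, restrictive; test system: modified budding yeast, DeaD strain; compound: single dose 10 µM compound, 0.25% DMSO; schedule: culture preincubation 4 h, compound exposure 48 h, both 30 °C; detection: optical density (absorbance) at 615 nm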
BB579 growth dn – chemicals that inhibit yeast BB579 growth in restrictive medium (lifespan-shortening candidates); S. cerevisiae BB579 growth, OD615, 48 h; inhibition, % at 10 µM; 140,000 tested, 0.51% active; AID 804;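 active = inhibition above a set limit, 3 SD over the mean compound inhibition, cut at about 44% in these data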
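Test system: Saccharomyces cerevisiae DeaD strain BB579, replicative lifespan model yeast | Buffer or medium: Restrictive CSMM-D medium | Doses: One dose, 10 µM compound with 0.25% DMSO | Incubation: 48 h exposure, 30 °C | Detection: Culture absorbance at 615 nm | Control set: Amphotericin B at 10 µg/mL as positive control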
WT yeast gro inh – growth inhibition of WT yeast, mitochondrial fusion screen. mitochondrial fusion phenotypic screen, WT strain. inhibition, % at 10 µM. 190,000 tested, 2.1% active. AID 1362; in the data active = inhibition above about 58%; tested in S. cerevisiae
Each line names hits and unclear results; the compound was inactive in the other large screens.

O=C(CSCc1ccco1)Nc1cc(C(F)(F)F)ccc1N1CCOCC1	RAM inhibit 9.1
CC1Cc2ccccc2N1C(=O)CO/N=C/c1ccc(OC(F)F)cc1 (centres undefined)	none
CCOc1cc(OCC)cc(C(=O)NC(=S)Nc2cccc(C(F)(F)F)c2)c1	RAM inhibit 11.3
O=C(Nc1nccs1)c1c(O)c2cccc3c2n(c1=O)CCC3	Yeast life ext 30
CC1CC(C)CN(C(=O)c2ccccc2Nc2ccc(SC(F)F)cc2)C1 (centres undefined)	RAM inhibit 9.0
Cc1ccc(-n2nc(C)c(C(=O)O)n2)c(C)c1	none
Nc1nc(-c2cccc(Br)c2)cs1	WT yeast gro inh 71
COc1ccccc1N1CCN(C(=O)c2ccc3[nH]c4c(c3c2)CC(C)CC4)CC1 (centres undefined)	WT yeast gro inh 72.3
CC(C)(C)c1ccc(OCc2ccc(C(=O)N/N=C/c3ccc(O)c(O)c3)cc2)cc1	none (no result: Yeast life ext, BB579 growth dn)
CCN(C(=O)c1ccccc1)c1ccc([N+](=O)[O-])cc1	none
O=C1CNC(=O)/C1=C/c1ccccc1	Yeast life ext 29.4
O=C(COC(=O)c1ccccn1)Nc1cccc(Cl)c1Cl	WT yeast gro inh 97
COc1ccccc1NC(=O)COc1ccccc1C(=O)c1cnn(-c2ccccc2)c1	none
CC(=O)Nc1ccc(NC(=O)Cc2ccc(S(=O)(=O)N3CCCCC3)s2)cc1	none
CCCCCCc1nc2ccccc2c(=O)n1NC(=O)c1c(O)c2cccc3c2n(c1=O)CCC3	WT yeast gro inh 65
CN(C)CCCN(C(=O)COc1ccccc1)c1nc2ccc(F)cc2s1	none (no result: Yeast life ext, BB579 growth dn)
CCOC(CCn1c(SCc2cccc([N+](=O)[O-])c2)nc2ccccc2c1=O)OCC	RAM inhibit 10.8
CCNc1nc(SCCOc2ccc(Br)cc2)nc(N(C)C)n1	none (no result: Yeast life ext, BB579 growth dn)
COc1ccc(S(=O)(=O)N2CCC[C@H]2C(=O)NC2=NCCS2)cc1	WT yeast gro inh 66
COc1ccc(COc2cc(-c3cccc(OC)c3)nc3ccc(NC(=O)c4ccc(N(C)C)cc4)cc23)cc1	none
Cc1cccc(S(=O)(=O)N2CCC(CO)(Cc3ccccc3)CC2)c1	none (no result: Yeast life ext, BB579 growth dn)
CCc1c(C)sc(NC(=S)N2CC(C)OC(C)C2)c1C(=O)OC (centres undefined)	RAM inhibit 11, WT yeast gro inh 64 (no result: Yeast life ext, BB579 growth dn)
Cc1sc(NC(=O)CSc2nnnn2C2CCCCC2)c(C#N)c1C	WT yeast gro inh 75
COC(=O)c1sc(NC(=O)/C=C/c2ccc(C)o2)nc1C	none
O=C(Nc1ccccc1F)c1ccco1	none (no result: Yeast life ext)
CCCCN1C(=O)/C(=c2\sc3nc(=O)c(-c4ccccc4)nn3c2=O)c2ccccc21	none
COC(=O)c1sc(-c2ccccc2)cc1NC(=O)c1ccc(OC)cc1	RAM inhibit 8.7
O=C(Oc1ccc(C(=S)N2CCCCC2)cc1)c1ccccc1F	none (no result: Yeast life ext, BB579 growth dn)
CCn1c2ccccc2c2nc3ccccc3nc21	none
O=C1C2CC=CCC2C(=O)N1Cc1ccccc1Cl (centres undefined)	none
Cc1cccc(C2(c3cccc(C)c3)CC2C(=O)Nc2ccc([N+](=O)[O-])cc2O)c1 (centres undefined)	WT yeast gro inh 92
COc1ccccc1OCCNc1cc(N2CCCCC2)ccc1[N+](=O)[O-]	RAM inhibit 11
COc1ccc(-c2cnnn2-c2ccc(NC(=O)c3ccc(S(=O)(=O)N4CCCCC4)cc3)cc2)cc1	RAM inhibit 9.8
CC1(C)COC2(OC1)C(=O)Nc1ccccc12	none (no result: Yeast life ext, BB579 growth dn)
O=[N+]([O-])c1ccc(NC(=S)NCCc2ccc(F)cc2)cc1	WT yeast gro inh 85
COC(=O)C(=O)/C=C(\O)c1ccc(C)cc1	Yeast life ext 73
O=C(CCc1ccccc1)NC(=S)Nc1cccc(Br)c1	WT yeast gro inh 58.8
Cc1cc(Br)ccc1NC(=O)CCSc1ccccc1	none
Cc1cc(NC(=S)N(Cc2cccc(Br)c2)CC2CCC(C(=O)O)CC2)ccc1Cl (centres undefined)	WT yeast gro inh 71 (no result: Yeast life ext, BB579 growth dn)
CC(C)(C)C1CCC2(CC1)Nc1cccc3cccc(c13)N2	RAM inhibit 8.9
O=C(c1ccc(NC(=S)Nc2ccc(Cl)c(Cl)c2)cc1)N1CCCC1	WT yeast gro inh 80.5
CCN(CC)S(=O)(=O)c1cc(NC(=O)CCNC(=O)c2ccccc2Cl)ccc1C	none
COc1cc2nc3c4ccccc4n(CC#N)c3nc2cc1OC	RAM inhibit 8.4
O=C(N/N=C/c1ccccc1Cl)c1nc2ccc([N+](=O)[O-])cc2c(=O)[nH]1	RAM inhibit 10 (no result: Yeast life ext, BB579 growth dn)
COC(=O)c1sc(S(=O)(=O)Nc2ccc(C)cc2)c(C(=O)OC)c1C	Yeast life ext 38
COCCNC(=S)NNC(=O)c1ccc(-n2cnnn2)cc1	none (no result: Yeast life ext, BB579 growth dn)
Cc1cc(NC(=O)CSc2nc3ccc(Cl)cc3[nH]2)no1	none
Oc1ccc(-c2[nH]ncc2-c2ccc(Cl)cc2)c(O)c1	none
CCCOc1ccc(-c2csc(N)n2)cc1[N+](=O)[O-]	WT yeast gro inh 76
CCOc1ccc(-n2cc(-c3ccccc3)c3c(=O)[nH]cnc32)cc1	none (no result: Yeast life ext, BB579 growth dn)
OCCNCc1cc(Br)ccc1OCc1ccc(Cl)cc1Cl	WT yeast gro inh 58 (no result: Yeast life ext)
O=C(Nc1ncc(Br)s1)C(Cc1ccccc1)n1cccc1 (centres undefined)	WT yeast gro inh 82
COc1ccc(C2CC(c3cccs3)=NN2C(=O)c2ccc(Br)o2)cc1 (centres undefined)	WT yeast gro inh 64
COc1ccc2cc(CCN3C(=O)c4ccccc4C3=O)c(=O)[nH]c2c1	none
Cc1cccc(C)c1NC(=S)N(CCCN1CCN(C)CC1)Cc1cccs1	none (no result: Yeast life ext, BB579 growth dn)
CN1CCN(C(=O)CC2(CC(=O)O)CCCC2)CC1	none (no result: Yeast life ext, BB579 growth dn)
CCCCOC(=O)CSc1nnc(-c2ccc(Cl)cc2Cl)o1	WT yeast gro inh 60
CC(=O)c1ccc(NC(=S)Nc2ccc(Br)c(Cl)c2)cc1	WT yeast gro inh 76.7 (no result: Yeast life ext, BB579 growth dn)
Cc1ccc(C)c(NC(=S)N(Cc2ccc(Cl)cc2)Cc2ccc(C(=O)O)cc2)c1	none (no result: Yeast life ext, BB579 growth dn)
Cc1cc(Nc2nc(Cl)c(Cl)cc2Cl)n(-c2ccccc2)n1	WT yeast gro inh 65.3
O=C(CSc1nc(-c2ccccc2Cl)ns1)c1ccc(Cl)cc1	RAM inhibit 10.5
CCc1cc2c(=O)[nH]c(N3CCCC3)nc2s1	none
CCOC(=O)c1noc(C)c1C(=O)Nc1nccs1	none (no result: Yeast life ext, BB579 growth dn)
COc1coc(C(O)CN)cc1=O (centres undefined)	none
Cc1ccc(Nc2nc(N)c([N+](=O)[O-])c(N3CCCC(C)C3)n2)cc1C (centres undefined)	WT yeast gro inh 96
O=C(Nc1nnc(CCS(=O)(=O)c2ccc3ccccc3c2)s1)c1ccc([N+](=O)[O-])cc1	RAM inhibit 8.4
Cc1ccccc1Nc1cc2ccccc2c(=O)[nH]1	WT yeast gro inh 66
Cc1ccccc1-c1nnc(SCCOc2ccc3c(C)cc(=O)oc3c2)o1	none
CC(C)OC(=O)c1c(F)c(F)c(N2CCOCC2)c(F)c1F	Yeast life ext 44.3
Cc1nc2ccc(NC(=S)NCc3ccccc3)cc2nc1C	none (no result: Yeast life ext, BB579 growth dn)
